Data published in ChEMBL document CHEMBL4152206, “Design, synthesis, cytotoxicity and mechanism of novel dihydroartemisinin-coumarin hybrids as potential anti-cancer agents” (Eur J Med Chem, 2018).

Legend:
Assay type in all cases: functional, cell-based
[1] = system: MDA-MB-231; experiment: Cytotoxicity against human MDA-MB-231 cells after 96 hrs under hypoxic condition by MTT assay
Summary of the method: (§1)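 MTT viability assay in HT-29 (high CA IX) and MDA-MB-231 (normal CA IX) cells under normoxic and hypoxic conditions; IC50 values reported.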

[2] = system: HT-29; experiment: Cytotoxicity against human HT-29 cells after 96 hrs under normoxic condition by MTT assay; summary of the method: as §1
[3] = system: MDA-MB-231; experiment: Cytotoxicity against human MDA-MB-231 cells after 96 hrs under normoxic condition by MTT assay; summary of the method: as §1
[4] = system: HT-29; experiment: Cytotoxicity against human HT-29 cells after 96 hrs under hypoxic condition by MTT assay; summary of the method: as §1
[5] = Homo sapiens, MDA-MB-231, 96 h, read-out: IC50
[6] = Homo sapiens, HT-29, 96 h, read-out: IC50

SMILES	IC50 [1, 5] [µM]	IC50 [2, 6] [µM]	IC50 [3, 5] [µM]	IC50 [4, 6] [µM]	IC50 ([1]; mda-mb-231)	IC50 ([2]; ht-29)	IC50 ([3]; mda-mb-231)	IC50 ([4]; ht-29)
Cc1cc(=O)oc2cc(OCCn3cc(CCO[C@H]4O[C@@H]5O[C@@]6(C)CC[C@H]7[C@H](C)CC[C@@H]([C@H]4C)[C@@]57OO6)nn3)ccc12	18.2	5.72	17	10.7				
C[C@H]1[C@@H](OCCc2cn(CCOc3ccc4c(C(F)(F)F)cc(=O)oc4c3)nn2)O[C@@H]2O[C@@]3(C)CC[C@H]4[C@H](C)CC[C@@H]1[C@@]24OO3	14.2	3.58	17.9	4.01				
Cc1cc(=O)oc2cc(OCCCO[C@H]3O[C@@H]4O[C@@]5(C)CC[C@H]6[C@H](C)CC[C@@H]([C@H]3C)[C@@]46OO5)ccc12	22.9	13.8	30	8.71				
Cc1c(Cl)c(=O)oc2cc(O[C@H]3O[C@@H]4O[C@@]5(C)CC[C@H]6[C@H](C)CC[C@@H]([C@H]3C)[C@@]46OO5)ccc12	1.4	1.28	50.5	0.41				
COC(=O)c1cc2ccc(OCCCn3cc(CCO[C@H]4O[C@@H]5O[C@@]6(C)CC[C@H]7[C@H](C)CC[C@@H]([C@H]4C)[C@@]57OO6)nn3)cc2oc1=O					Nd(Insoluble)	Nd(Insoluble)	Nd(Insoluble)	Nd(Insoluble)
Cc1c(Cl)c(=O)oc2cc(-n3cc(CO[C@H]4O[C@@H]5O[C@@]6(C)CC[C@H]7[C@H](C)CC[C@@H]([C@H]4C)[C@@]57OO6)nn3)ccc12	24.7	4.27	50.5	1.15				
C[C@H]1[C@@H](OCCc2cn(-c3ccc4c(C(F)(F)F)cc(=O)oc4c3)nn2)O[C@@H]2O[C@@]3(C)CC[C@H]4[C@H](C)CC[C@@H]1[C@@]24OO3	95.7	6.07	1.85	10.3				
Cc1c(F)c(=O)oc2cc(-n3cc(CCO[C@H]4O[C@@H]5O[C@@]6(C)CC[C@H]7[C@H](C)CC[C@@H]([C@H]4C)[C@@]57OO6)nn3)ccc12	3.36	9.89	3.84	5.66				
Cc1c(Cl)c(=O)oc2cc(OCCCn3cc(CCO[C@H]4O[C@@H]5O[C@@]6(C)CC[C@H]7[C@H](C)CC[C@@H]([C@H]4C)[C@@]57OO6)nn3)ccc12	6.07	1.19	31	1.68				
C[C@H]1[C@@H](OCCc2cn(CCCOc3ccc4c(C(F)(F)F)cc(=O)oc4c3)nn2)O[C@@H]2O[C@@]3(C)CC[C@H]4[C@H](C)CC[C@@H]1[C@@]24OO3	6.58	5.88	32.5	4.29				
Cc1c(Cl)c(=O)oc2cc(OCCCO[C@H]3O[C@@H]4O[C@@]5(C)CC[C@H]6[C@H](C)CC[C@@H]([C@H]3C)[C@@]46OO5)ccc12	2.38	2.55	0.6	8.05				
Cc1c(C)c2ccc(OCCCn3cc(CCO[C@H]4O[C@@H]5O[C@@]6(C)CC[C@H]7[C@H](C)CC[C@@H]([C@H]4C)[C@@]57OO6)nn3)cc2oc1=O	33.2	5	> 100	0.11				
C[C@H]1[C@@H](Oc2ccc3c(C(F)(F)F)cc(=O)oc3c2)O[C@@H]2O[C@@]3(C)CC[C@H]4[C@H](C)CC[C@@H]1[C@@]24OO3	3.25	11.1	56.8	22.3				
Cc1c(C)c2ccc(-n3cc(CCO[C@H]4O[C@@H]5O[C@@]6(C)CC[C@H]7[C@H](C)CC[C@@H]([C@H]4C)[C@@]57OO6)nn3)cc2oc1=O	3.58	4.71	3.75	0.08				
Cc1c(C)c2ccc(-n3cc(CO[C@H]4O[C@@H]5O[C@@]6(C)CC[C@H]7[C@H](C)CC[C@@H]([C@H]4C)[C@@]57OO6)nn3)cc2oc1=O	4.85	2.67	23.4	0.02				
Cc1c(C)c2ccc(OCCCO[C@H]3O[C@@H]4O[C@@]5(C)CC[C@H]6[C@H](C)CC[C@@H]([C@H]3C)[C@@]46OO5)cc2oc1=O	7.92	8.71	17.1	3.54				
C[C@H]1[C@@H](O)O[C@@H]2O[C@@]3(C)CC[C@H]4[C@H](C)CC[C@@H]1[C@@]24OO3 [ARTENIMOL]	5.64	> 100	47.1	18.5				
CCOC(=O)c1cc2ccc(O[C@H]3O[C@@H]4O[C@@]5(C)CC[C@H]6[C@H](C)CC[C@@H]([C@H]3C)[C@@]46OO5)cc2oc1=O	2.85	3.45	21.9	7.17				

SMILES	IC50 [1, 5] [µM]	IC50 [2, 6] [µM]	IC50 [3, 5] [µM]	IC50 [4, 6] [µM]	IC50 ([1]; mda-mb-231)	IC50 ([2]; ht-29)	IC50 ([3]; mda-mb-231)	IC50 ([4]; ht-29)
Cc1c(C)c2ccc(OCCO[C@H]3O[C@@H]4O[C@@]5(C)CC[C@H]6[C@H](C)CC[C@@H]([C@H]3C)[C@@]46OO5)cc2oc1=O	12.8	12.8	57.2	57.2				
Cc1cc(=O)oc2cc(OCCO[C@H]3O[C@@H]4O[C@@]5(C)CC[C@H]6[C@H](C)CC[C@@H]([C@H]3C)[C@@]46OO5)ccc12	0.1	2.35	4.29	3.69				
C[C@H]1[C@@H](OCCCOc2ccc3c(C(F)(F)F)cc(=O)oc3c2)O[C@@H]2O[C@@]3(C)CC[C@H]4[C@H](C)CC[C@@H]1[C@@]24OO3	8.86	4.57	13.6	1.19				
Cc1c(Cl)c(=O)oc2cc(-n3cc(CCO[C@H]4O[C@@H]5O[C@@]6(C)CC[C@H]7[C@H](C)CC[C@@H]([C@H]4C)[C@@]57OO6)nn3)ccc12	1.03	1.5	5.19	0.01				
Cc1c(Cl)c(=O)oc2cc(OCCO[C@H]3O[C@@H]4O[C@@]5(C)CC[C@H]6[C@H](C)CC[C@@H]([C@H]3C)[C@@]46OO5)ccc12	5.36	23.9	18	7.02				
Cc1cc(=O)oc2cc(OCCCn3cc(CCO[C@H]4O[C@@H]5O[C@@]6(C)CC[C@H]7[C@H](C)CC[C@@H]([C@H]4C)[C@@]57OO6)nn3)ccc12	14.4	6.87	72.2	0.11				
Cc1c(C)c2ccc(O[C@H]3O[C@@H]4O[C@@]5(C)CC[C@H]6[C@H](C)CC[C@@H]([C@H]3C)[C@@]46OO5)cc2oc1=O	6.44	11.8	78.8	30.3				
C[C@H]1[C@@H](OCCOc2ccc3c(C(F)(F)F)cc(=O)oc3c2)O[C@@H]2O[C@@]3(C)CC[C@H]4[C@H](C)CC[C@@H]1[C@@]24OO3	6.14	54.8	15.2	5.59				
COC(=O)c1cc2ccc(OCCn3cc(CCO[C@H]4O[C@@H]5O[C@@]6(C)CC[C@H]7[C@H](C)CC[C@@H]([C@H]4C)[C@@]57OO6)nn3)cc2oc1=O	58.4	67.2	61	75.7				
COc1cccc2c1C(=O)c1c(O)c3c(c(O)c1C2=O)C[C@@](O)(C(=O)CO)C[C@@H]3O[C@H]1C[C@H](N)[C@H](O)[C@H](C)O1 [DOXORUBICIN]	5.98	0.24	1.07	0.25				
Cc1c(C)c2ccc(OCCn3cc(CCO[C@H]4O[C@@H]5O[C@@]6(C)CC[C@H]7[C@H](C)CC[C@@H]([C@H]4C)[C@@]57OO6)nn3)cc2oc1=O	52.3	3.47	56.7	14.6				
Cc1c(F)c(=O)oc2cc(-n3cc(CO[C@H]4O[C@@H]5O[C@@]6(C)CC[C@H]7[C@H](C)CC[C@@H]([C@H]4C)[C@@]57OO6)nn3)ccc12	2.6	3.35	3.47	7.39				
Cc1cc(=O)oc2cc(-n3cc(CCO[C@H]4O[C@@H]5O[C@@]6(C)CC[C@H]7[C@H](C)CC[C@@H]([C@H]4C)[C@@]57OO6)nn3)ccc12	9.96	8.95	3.78	10.9				
CC(=O)Nc1nnc(S(N)(=O)=O)s1 [ACETAZOLAMIDE]	> 100	> 100	> 100	> 100				
C[C@H]1[C@@H](OCc2cn(-c3ccc4c(C(F)(F)F)cc(=O)oc4c3)nn2)O[C@@H]2O[C@@]3(C)CC[C@H]4[C@H](C)CC[C@@H]1[C@@]24OO3	49.6	5.22	> 100	5.33				
Cc1cc(=O)oc2cc(-n3cc(CO[C@H]4O[C@@H]5O[C@@]6(C)CC[C@H]7[C@H](C)CC[C@@H]([C@H]4C)[C@@]57OO6)nn3)ccc12	49.8	10.8	21.5	5.09				
Cc1c(Cl)c(=O)oc2cc(OCCn3cc(CCO[C@H]4O[C@@H]5O[C@@]6(C)CC[C@H]7[C@H](C)CC[C@@H]([C@H]4C)[C@@]57OO6)nn3)ccc12	7.24	5.28	7.53	2.37				
